Results: ChEMBL document CHEMBL3045248, “Stereoselective synthesis and antifungal activities of (E)-alpha-(methoxyimino)benzeneacetate derivatives containing 1,3,5-substituted pyrazole ring” (2006)

Tests used:
Assay type in all cases: functional
[1] = tested on: Botryosphaeria berengeriana; experiment: Fungicidal activity against Botryosphaeria berengeriana assessed as inhibition of mycelial elongation at 50 ug/mL incubated for 48 hr
Outline: (§1)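 Poisoned-food plate assay on potato glucose agar: DMF stock of 500 mg/L mixed 1:9 into molten medium at 50 °C, poured and set, then seeded with a 4 mm mycelial disk. Plates inverted, incubated 28 °C for 48 h. Water as blank control. Colony radius (mm) measured, triplicate; inhibition I = [(C − T)/C] × 100% versus control radius. Field isolates from crops.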

Bipolaris maydis = experiment: Fungicidal activity against Cochliobolus heterostrophus assessed as inhibition of mycelial elongation at 50 ug/mL incubated for 48 hr; outline: as §1
Fusarium graminearum = experiment: Fungicidal activity against Fusarium graminearum assessed as inhibition of mycelial elongation at 50 ug/mL incubated for 48 hr
Outline: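 Field isolate of G. zeae taken from crops. A 500 mg/L DMF stock (1 mL) was mixed with 9 mL molten potato glucose agar at 50 °C and poured into plates. A 4 mm mycelial disk was placed on each plate, which was inverted and kept at 28 °C for 48 h. Water served as the blank. Colony radius was measured in triplicate, and inhibition was calculated as (C−T)/C×100%.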

Rhizoctonia solani = experiment: Fungicidal activity against Rhizoctonia solani assessed as inhibition of mycelial elongation at 50 ug/mL incubated for 48 hr; outline: as §1
Botrytis cinerea = experiment: Fungicidal activity against Botryotinia fuckeliana assessed as inhibition of mycelial elongation at 50 ug/mL incubated for 48 hr; outline: as §1

CO/N=C(/C(=O)OC)c1ccccc1CO/N=C/c1c(C)nn(C)c1Oc1ccc(C)cc1
inhibition at 50 µg/mL [1]: 88.2% | inhibition at 50 µg/mL (Bipolaris maydis): 72.7% | inhibition at 50 µg/mL (Fusarium graminearum): 50% | inhibition at 50 µg/mL (Rhizoctonia solani): 90.2% | inhibition at 50 µg/mL (Botrytis cinerea): 80.8%

CO/N=C(/C(=O)OC)c1ccccc1CO/N=C/c1c(C)nn(C)c1Oc1ccccc1C
inhibition at 50 µg/mL [1]: 76.5% | inhibition at 50 µg/mL (Bipolaris maydis): 72.7% | inhibition at 50 µg/mL (Fusarium graminearum): 53.1% | inhibition at 50 µg/mL (Rhizoctonia solani): 83.7% | inhibition at 50 µg/mL (Botrytis cinerea): 80.8%

CO/N=C(/C(=O)OC)c1ccccc1CO/N=C/c1c(C)nn(C)c1Oc1cccc(C)c1
inhibition at 50 µg/mL [1]: 100% | inhibition at 50 µg/mL (Bipolaris maydis): 81.8% | inhibition at 50 µg/mL (Fusarium graminearum): 96.9% | inhibition at 50 µg/mL (Rhizoctonia solani): 88% | inhibition at 50 µg/mL (Botrytis cinerea): 80.8%

CO/N=C(/C(=O)OC)c1ccccc1CO/N=C/c1c(C)nn(C)c1Oc1ccc(Cl)cc1
inhibition at 50 µg/mL [1]: 92.6% | inhibition at 50 µg/mL (Bipolaris maydis): 92.9% | inhibition at 50 µg/mL (Fusarium graminearum): 80% | inhibition at 50 µg/mL (Rhizoctonia solani): 100% | inhibition at 50 µg/mL (Botrytis cinerea): 100%

CO/N=C(/C(=O)OC)c1ccccc1CO/N=C/c1c(C)nn(C)c1Oc1ccc(Cl)cc1Cl
inhibition at 50 µg/mL [1]: 96.3% | inhibition at 50 µg/mL (Bipolaris maydis): 92.9% | inhibition at 50 µg/mL (Fusarium graminearum): 88.6% | inhibition at 50 µg/mL (Rhizoctonia solani): 99% | inhibition at 50 µg/mL (Botrytis cinerea): 100%

CO/N=C(/C(=O)OC)c1ccccc1CO/N=C/c1c(C)nn(C)c1Oc1cccc([N+](=O)[O-])c1
inhibition at 50 µg/mL [1]: 77.8% | inhibition at 50 µg/mL (Bipolaris maydis): 64.3% | inhibition at 50 µg/mL (Fusarium graminearum): 62.9% | inhibition at 50 µg/mL (Rhizoctonia solani): 91.6% | inhibition at 50 µg/mL (Botrytis cinerea): 98.8%

CO/N=C(/C(=O)OC)c1ccccc1CO/N=C/c1c(C)nn(C)c1Oc1ccccc1F
inhibition at 50 µg/mL [1]: 88.2% | inhibition at 50 µg/mL (Bipolaris maydis): 68.2% | inhibition at 50 µg/mL (Fusarium graminearum): 50% | inhibition at 50 µg/mL (Rhizoctonia solani): 83.7% | inhibition at 50 µg/mL (Botrytis cinerea): 84.6%

CO/N=C(/C(=O)OC)c1ccccc1CO/N=C/c1c(C)nn(C)c1Oc1ccc(F)cc1
inhibition at 50 µg/mL [1]: 100% | inhibition at 50 µg/mL (Bipolaris maydis): 86.4% | inhibition at 50 µg/mL (Fusarium graminearum): 59.4% | inhibition at 50 µg/mL (Rhizoctonia solani): 90.2% | inhibition at 50 µg/mL (Botrytis cinerea): 88.5%

CO/N=C(/C(=O)OC)c1ccccc1CO/N=C/c1c(C)nn(C)c1Oc1cccc(C(F)(F)F)c1
inhibition at 50 µg/mL [1]: 88.2% | inhibition at 50 µg/mL (Bipolaris maydis): 68.2% | inhibition at 50 µg/mL (Fusarium graminearum): 68.8% | inhibition at 50 µg/mL (Rhizoctonia solani): 83.7% | inhibition at 50 µg/mL (Botrytis cinerea): 92.3%

CO/N=C(/C(=O)OC)c1ccccc1CO/N=C/c1c(C)nn(C)c1OC
inhibition at 50 µg/mL [1]: 100% | inhibition at 50 µg/mL (Bipolaris maydis): 86.7% | inhibition at 50 µg/mL (Fusarium graminearum): 79.4% | inhibition at 50 µg/mL (Rhizoctonia solani): 82.7% | inhibition at 50 µg/mL (Botrytis cinerea): 85.4%

CCOc1c(/C=N/OCc2ccccc2/C(=N\OC)C(=O)OC)c(C)nn1C
inhibition at 50 µg/mL [1]: 100% | inhibition at 50 µg/mL (Bipolaris maydis): 92.6% | inhibition at 50 µg/mL (Fusarium graminearum): 90.5% | inhibition at 50 µg/mL (Rhizoctonia solani): 92.5% | inhibition at 50 µg/mL (Botrytis cinerea): 96.8%

CCCOc1c(/C=N/OCc2ccccc2/C(=N\OC)C(=O)OC)c(C)nn1C
inhibition at 50 µg/mL [1]: 93.8% | inhibition at 50 µg/mL (Bipolaris maydis): 85% | inhibition at 50 µg/mL (Fusarium graminearum): 78.4% | inhibition at 50 µg/mL (Rhizoctonia solani): 87.8% | inhibition at 50 µg/mL (Botrytis cinerea): 87.1%

CO/N=C(/C(=O)OC)c1ccccc1CO/N=C/c1c(C)nn(C)c1OCC(F)(F)F
inhibition at 50 µg/mL [1]: 95.5% | inhibition at 50 µg/mL (Bipolaris maydis): 90.9% | inhibition at 50 µg/mL (Fusarium graminearum): 80% | inhibition at 50 µg/mL (Rhizoctonia solani): 91.8% | inhibition at 50 µg/mL (Botrytis cinerea): 100%

CO/N=C(/C(=O)OC)c1ccccc1COc1ccccc1C [KRESOXIM-METHYL]
inhibition at 50 µg/mL [1]: 98.5% | inhibition at 50 µg/mL (Bipolaris maydis): 90.6% | inhibition at 50 µg/mL (Fusarium graminearum): 96.8% | inhibition at 50 µg/mL (Rhizoctonia solani): 66.1% | inhibition at 50 µg/mL (Botrytis cinerea): 97.2%
